Only some compounds are listed: those with a hit (about 1.8% of all), similar ones and a draw of the others.
DNMT1 block: human DNMT1 methyltransferase inhibitors, primary screen, biochemical, molecular beacon, fluorescence, HinP1I cleavage, uHTS; hit rate 0.83% among 360,000; inhibition (reported as % activation of signal), % at 10 µM; DNA (cytosine-5)-methyltransferase 1 (Homo sapiens), P26358; AID 588458, 2011; in the data active = inhibition above about 50%
STEP inh: STEP phosphatase inhibitors, primary screen, biochemical, fluorescence intensity, uHTS | Tyrosine-protein phosphatase non-receptor type 5 (Homo sapiens), P54829 | recombinant STEP, OMFP fluorogenic substrate | inhibition, % at 20 µM | hit rate 0.25% among 360,000;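 active = inhibition at 20 µM, scaled per plate between control wells, above about 37%, limit read from the data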;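 also: 0% = DMSO with enzyme and substrate and 100% = substrate only without enzyme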
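Measure: Control-normalized % inhibition with plate pattern correction | Test system: STEP phosphatase, cell-free reaction | Medium: pH 6.0 Bis-Tris with DTT and Tween 20 | Technique: Fluorescence, 480/540 nm | Times: Reaction 20 min, ambient temperature | Doses: Single compound dose of 20 µM, 1% DMSO final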
Scp1 inh: Scp-1 phosphatase inhibitors, primary screen, biochemical, colorimetric, uHTS | Carboxy-terminal domain RNA polymerase II polypeptide A small phosphatase 1 (Homo … | Recombinant Scp1, phosphopeptide, malachite green phosphate absorbance | inhibition, % at 20 µM | hit rate 0.88% among 340,000 | AID 493091, 2011;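 active = inhibition above about 50% at 20 µM, limit read from the data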;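 also: plate controls were DMSO wells with enzyme for no effect and wells lacking enzyme for full effect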
Target sequence (Q9GZU7 76-261 limits assumed): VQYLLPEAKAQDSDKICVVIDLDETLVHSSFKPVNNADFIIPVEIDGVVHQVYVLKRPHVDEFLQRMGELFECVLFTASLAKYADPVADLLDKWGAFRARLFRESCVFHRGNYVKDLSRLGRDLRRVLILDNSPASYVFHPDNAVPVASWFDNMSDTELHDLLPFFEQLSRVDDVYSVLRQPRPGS
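assay system = SCP-1 phosphatase catalytic domain, residues 76-261 | buffer or medium = 50 mM Tris acetate pH 5.5, 0.005% Tween-20, 10 mM MgCl2 | incubation = enzyme reaction 45 min at room temperature, colour 5 min, stabilisation 30 min | signal = Phosphate-binding colour reagent, absorbance read at 630 nm | measure = % inhibition at 20 µM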
HKDC1 inh: HKDC1 hexokinase inhibitors, primary screen, biochemical, fluorescence, uHTS. Q2TB90. recombinant HKDC1, G6PDH/diaphorase resazurin coupled fluorescence. inhibition, % at 20 µM. hit rate 0.16% among 340,000. AID 493160, 2011;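 active = inhibition above about 35% when tested at 20 µM, limit read from the data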;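 also: plate controls were DMSO wells with enzyme for no effect and DMSO wells lacking enzyme for full effect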
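Test system: recombinant HKDC1 (HK5) hexokinase enzyme, produced in-house; Amount: enzyme 5 µg/mL final; Buffer or medium: Tris pH 8.0 buffer with MgCl2, Tween-20, BSA, BME; Reagent: glucose and ATP substrates; Doses: 20 µM test compound, 1% DMSO; Incubation: 90 min reaction incubation at room temperature, dark; Detection: resorufin fluorescence at 613 nm.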
LMPTP block: LMPTP phosphatase inhibitors, primary screen, biochemical, fluorescence intensity, uHTS; recombinant LMPTP-A, OMFP fluorogenic substrate; inhibition, % at 20 µM; hit rate 0.22% among 360,000; AID 651560, 2012;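 active = compounds that cut the enzyme signal by at least half of the control window in the single-dose screen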;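 also: plate controls were DMSO wells with enzyme plus substrate for no effect and substrate without enzyme for full effect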
Target sequence (P24666 whole entry, looked up): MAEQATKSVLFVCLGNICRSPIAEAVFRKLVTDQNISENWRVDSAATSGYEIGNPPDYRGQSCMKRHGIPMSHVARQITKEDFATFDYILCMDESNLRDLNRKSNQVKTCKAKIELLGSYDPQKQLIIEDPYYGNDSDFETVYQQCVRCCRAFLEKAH
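test system = LMPTP-A | amount = 0.625 nM LMPTP-A final | reagent = fluorogenic phosphatase substrate OMFP at 400 µM final | incubation = 50 min at room temperature | benchmarks = no-enzyme low control, uninhibited high control | medium = Bis-Tris pH 6.0, DTT, detergent | signal = fluorescence intensity of OMFP turnover product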
SUMO1-SIM PPI: modulators of SUMO1 protein-protein interactions, primary screen, biochemical, uHTS. Small ubiquitin-related modifier 1 (Homo sapiens), P63165. hit rate 0.33% among 360,000. SUMO1 binding to a labelled peptide, TR-FRET, 1 h. inhibition, % at 20 µM. AID 602429, 2012; in the data active = inhibition above about 37%
Target sequence (P63165 whole entry, looked up): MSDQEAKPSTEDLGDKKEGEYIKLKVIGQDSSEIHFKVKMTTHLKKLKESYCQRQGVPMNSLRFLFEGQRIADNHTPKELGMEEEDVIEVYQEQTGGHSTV
HKDC1 act conf: HKDC1 hexokinase activators, confirmation, biochemical, single concentration; shares compounds with HKDC1 inh; recombinant HKDC1, G6PDH/diaphorase resazurin fluorescence; active compounds read low; inhibition, % at 20 µM; hit rate 14% among 740; AID 504708, 2011;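 active = inhibition at or below a set negative limit, negative inhibition meaning the enzyme was activated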
An asterisk follows results filed as active; · = no result shown.

SMILES	DNMT1 block	STEP inh	Scp1 inh	HKDC1 inh	LMPTP block	SUMO1-SIM PPI	HKDC1 act conf
CCOC(=O)c1c(C)[nH]c(C2=NNC(=Nc3ccccc3)SC2)c1C	-44	0	2	-306	2	1	-141*
COc1cc(/C=C2\SC(c3ccc(C)cc3)=NC2=O)cc(OC)c1O	-2	-5	-8	48*	2	22	32
O=C(Nc1ccc(Nc2ccncc2)cc1)c1ccc([N+](=O)[O-])cc1	-3	2	-4	-1	15	-36	·
O=C1C(=O)c2c(C(=O)c3ccccc3)coc2-c2ccccc21	-10	18	-5	51*	2	-9	53
CC1Cc2nc(SCC(=O)N3CCCCC3)n(C)c(=O)c2S1 (stereo not drawn)	0	3	·	·	-2	3	·
CC(C)c1nc2oc3c(NCc4ccccn4)ncnc3c2c2c1COC(C)(C)C2	1	0	-12	35*	2	-1	-4
Cc1cccc(S(=O)(=O)NC(=O)C2(C)CCN2C(=O)CC2CCCCC2)c1 (stereo not drawn)	5	-1	·	·	-2	-4	·
CCOC(=O)c1c2ccc(OCC(=O)NN)cc2n2ccccc12	-2	-2	-5	17	1	-1	·
COC(=O)CCC(=O)Nc1sc(Cc2ccccc2)c(C)c1C(N)=O	-2	4	-10	-44	9	-3	-23
O=C(c1cc(C2CC2)nn1-c1ccccc1)N1CCN(S(=O)(=O)c2cccc(F)c2)CC1	-6	-1	-7	-2	1	3	·
COc1ccc2[nH]c3nc(SCC(=O)NNC(=O)c4ccc(OC)c(OC)c4)nnc3c2c1	-3	6	4	10	1	-4	·
C=C(C)CNC(=O)CCc1nnc(C2(c3ccc(Cl)cc3)CCC2)o1	4	-3	-1	-11	0	-2	·
CCc1ccc(S(=O)(=O)/N=C2/C=C(Sc3ncn[nH]3)C(=O)c3ccccc32)cc1	73*	18	5	71*	9	94*	73
Cc1cc2nnc(SCC(=O)Nc3cc(S(=O)(=O)N4CCOCC4)ccc3Cl)n2c2ccccc12	-6	3	6	48*	-68	6	37
CCN(CC)c1ccc2cc(C(C)=O)c(=O)oc2c1	27	-19	-8	8	2	-19	·
Cc1oc2c(c1C(=O)c1ccccc1)C(=O)C(=O)c1ccccc1-2	93*	14	-5	42*	6	37*	52
O=C1c2nccnc2C(=O)N1Cc1ccccc1	1	-2	15	-2	0	-8	·
OCCNc1nc(-c2ccccc2)c2cc(Br)ccc2n1	1	1	0	3	1	-13	·
O=C(CSc1n[nH]c(-c2cccnc2)n1)Nc1ccc([N+](=O)[O-])cc1Br	1	0	-3	46*	-5	-32	56
Cc1ccc(NC(=O)Cn2c(O)c(N=NC(N)=O)c3ccccc32)cc1	1	-3	-8	-2	-1	-29	·
O=C(NCC1CCCO1)C(=O)N/N=C/c1cccc(Cl)c1 (stereo not drawn)	1	0	-7	-1	-1	1	·
CCN(CC(=O)NCc1cccs1)C(=O)COc1cccc(C(F)(F)F)c1	-2	-2	-8	-5	-1	7	·
CCOC(=O)C1=C(Cc2ccc(OC)cc2)C(=O)c2ccccc2C1=O	8	0	-11	71*	2	20	56
C=CC(=O)N1C/C(=C/c2ccc(F)cc2)C(=O)/C(=C\c2ccc(F)cc2)C1	93*	24	85*	36*	7	76*	4
CCOC(=O)c1c(C)[nH]c(C2=NNC(=Nc3ccccc3OC)SC2)c1C	-42	1	-2	-165	3	2	-86*
SMILES	DNMT1 block	STEP inh	Scp1 inh	HKDC1 inh	LMPTP block	SUMO1-SIM PPI	HKDC1 act conf
CCc1nnc(NC(=O)c2ccc(COc3cccc(C)c3)o2)s1	4	-1	-2	0	0	-4	·
CC(=O)Oc1cccc2c1C(=O)C1CC=CC(OC(C)=O)C1C2=O (stereo not drawn)	14	-2	-8	-45	1	-45	-66*
CCOc1ccccc1Nc1nnc(SCc2nnc(-c3cc(OC)c(OC)c(OC)c3)o2)s1	-7	3	-3	48*	2	7	45
CC(C(=O)NCc1cccc(Cl)c1)N1C(=O)c2ccccc2C1=O (stereo not drawn)	6	0	-3	-7	-1	-2	·
Cc1cc(Br)cc(Br)c1OCC(=O)NNC(=O)Nc1ccccc1	-1	-2	-4	-1	-2	1	·
O=C(COC(=O)Cc1ccc(Cl)c(Cl)c1)NCc1ccco1	-1	2	-1	-6	2	2	·
Cc1ccc(C(=O)ONc2ccc(N=NC(=O)c3ccccc3O)cc2)cc1	30	77*	110*	65*	78*	-1	-2
Cc1ccccc1S(=O)(=O)c1c(C)cc(C)n(CC(C)C)c1=O	0	2	-8	71*	2	1	-6
COC1=CC(=O)C=C(OC)C1=O	-9	-3	-9	66*	-1	-4	75
O=C(NC1CCSC1=O)c1ccccc1 (stereo not drawn)	1	0	-3	-1	0	3	·
Cc1ccc(-n2nc3c(c2NC(=O)C(C)(C)C)CSC3)c(C)c1	3	0	3	-8	-2	0	·
CC(=NNC(=O)c1ccncc1)c1ccc(O)cc1O	-1	0	1	-40	1	-14	-4
